Experimental data published in PMC7178755 (Toxicology and applied pharmacology, 2019).
Where “and” joins values, the source holds several entries; their conditions need not be identical. Equal entries are not always repeated.

Experiments:
[1] = Gavage toxicokinetics, summary statements over rats and mice; assay type: in vivo; settings: rat, mouse, plasma, po
Summary of the method: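 Single gavage doses in corn oil were given to male and female rats (9–10 wk; 34, 110, 340 mg/kg) and B6C3F1/N mice (10–11 wk; 34 mg/kg), with a 34 mg/kg IV tail-vein reference. Plasma was sampled from 5 min to 48 h. Free and total (enzyme-deconjugated) test compound was quantitated. F = dose-adjusted oral/IV free AUC0−∞; half-life taken as K10 half-life from compartmental fits.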

[2] = Plasma toxicokinetics after single gavage administration in rats; assay type: in vivo, Harlan Sprague Dawley rats; settings: for bioavailability / Tmax / AUC(0-inf) / Cmax / half-life: rat, po; for bioavailability / Tmax / AUC(0-inf) / Cmax / half-life / Cl1_F / Cl2_F / K12 / K21 / V1_F / V2_F: plasma; for half-life / Cl1_F / Cl2_F / K12 / K21 / V1_F / V2_F: mean (SE)
[3] = rat, sex and strain not specified; ref Halocarbon, 2008; cited from earlier work
[4] = Plasma toxicokinetics after single gavage administration in mice; assay type: in vivo, B6C3F1/N mice; settings: for half-life / AUC(0-inf) / Cmax / Tmax / bioavailability: 34 mg/kg; for bioavailability: AUC/Dose (oral) ÷ AUC/Dose (IV) x 100
[5] = free BPAF; rats; single gavage 20 and 100 mg/kg; ref Li et al. (2013); cited from earlier work
[6] = tested on: hepatocytes from humans and rodents; settings: ref Waidyanatha et al., 2015, cited from earlier work
[7] = rat uterotrophic assay; administered orally; ref Conley et al., 2016; cited from earlier work
[8] = Plasma toxicokinetics after single intravenous administration in mice; assay type: in vivo, B6C3F1/N mice; settings: for AUC(0-inf) / Cmax / Vd / half-life: B6C3F1/N, mouse, iv, 34 mg/kg; for half-life / Cl1 / Cl2 / K12 / K21 / V1 / V2: free BPAF, 34 mg/kg IV, mean (SE)
[9] = female, Harlan Sprague Dawley (Hsd:Sprague Dawley SD), 34 mg/kg
[10] = female, Hsd:Sprague Dawley SD, 34 mg/kg
[11] = female, Hsd:Sprague Dawley SD, 110 mg/kg
[12] = female, Hsd:Sprague Dawley SD, 340 mg/kg
[13] = free BPAF, female HSD rats, 34 mg/kg gavage
[14] = free BPAF, female rats, 34 mg/kg gavage
[15] = free BPAF, female rats, 110 mg/kg gavage
[16] = free BPAF, female rats, 340 mg/kg gavage
[17] = free BPAF, male rats, 34 mg/kg gavage
[18] = free BPAF, male rats, 110 mg/kg gavage
[19] = free BPAF, male rats, 340 mg/kg gavage
[20] = male, Hsd:Sprague Dawley SD, 34 mg/kg
[21] = male, Hsd:Sprague Dawley SD, 110 mg/kg
[22] = male, Hsd:Sprague Dawley SD, 340 mg/kg
[23] = female, B6C3F1/N, mouse, plasma, po
[24] = free BPAF, female B6C3F1/N mice, 34 mg/kg gavage
[25] = free BPAF, female mice, 34 mg/kg gavage, plasma, mean (SE)
[26] = free BPAF, male mice, 34 mg/kg gavage, plasma, mean (SE)
[27] = male, B6C3F1/N, mouse, plasma, po

Oc1ccc(C(c2ccc(O)cc2)(C(F)(F)F)C(F)(F)F)cc1 [BPAF, Bisphenol AF]
half-life ([1]; Hsd:Sprague Dawley SD (rats), B6C3F1/N (mice)): ≤ 4.22 h | half-life ([1]; female, Harlan Sprague Dawley (rats) and B6C3F1/N (mice), 34 mg/kg): ~9 h | bioavailability ([2]; both, Hsd:Sprague Dawley SD): ~1% | Tmax ([2]; both, Hsd:Sprague Dawley SD, 34 mg/kg): 0.767 to 0.812 h | AUC(0-inf) [2, 9]: 1.37 µM·h | Cmax [2, 9]: 142 nM | bioavailability [2, 9]: 1.02% | bioavailability ([2]; female, Harlan Sprague Dawley (Hsd:Sprague Dawley SD), 340 mg/kg): 1.06% | Tmax ([2]; female, Hsd:Sprague Dawley SD): 0.767 to 1.34 h | AUC(0-inf) [2, 10]: 461 ng·h/mL | Cmax [2, 10]: 47.4 ng/mL | Tmax [2, 10]: 0.767 h | half-life ([2]; female, Hsd:Sprague Dawley SD, 34 mg/kg, Alpha Half-life, free BPAF, female rats, 34 mg/kg gavage): 0.384 h | half-life ([2]; female, Hsd:Sprague Dawley SD, 34 mg/kg, Beta Half-life, free BPAF, female rats, 34 mg/kg gavage): 8.68 h | half-life ([2]; female, Hsd:Sprague Dawley SD, 34 mg/kg, K10 Half-Life, free BPAF, female rats, 34 mg/kg gavage): 3.35 h | AUC(0-inf) [2, 11]: 1470 ng·h/mL | Cmax [2, 11]: 245 ng/mL | Tmax [2, 11]: 0.658 h | AUC(0-inf) [2, 12]: 4810 ng·h/mL | Cmax [2, 12]: 555 ng/mL | Tmax [2, 12]: 1.34 h | Dose-normalized AUC0−∞ [2, 13]: 13.6 (nmol.h/mL)/(mmol/kg) | Dose-normalized Cmax [2, 13]: 1.406 (nmol/mL)/(mmol/kg) | Cl1_F [2, 14]: 73.8 (13.3) L/h/kg | Cl2_F [2, 14]: 350 (4650) L/h /kg | K12 [2, 14]: 0.981 (31.1) 1/h | K21 [2, 14]: 0.698 (1.29) 1/h | V1_F [2, 14]: 357 (6600) L/kg | V2_F [2, 14]: 502 (5820) L/kg | Cl1_F [2, 15]: 74.7 (13.4) L/h/kg | Cl2_F [2, 15]: 194 (503) L/h /kg | K12 [2, 15]: 1.07 (19.3) 1/h | K21 [2, 15]: 0.215 (0.115) 1/h | V1_F [2, 15]: 181 (2810) L/kg | V2_F [2, 15]: 899 (2050) L/kg | Cl1_F [2, 16]: 70.7 (94.0) L/h/kg | Cl2_F [2, 16]: 101 (180) L/h /kg | K12 [2, 16]: 0.433 (15.4) 1/h | K21 [2, 16]: 0.0391 (0.0929) 1/h | V2_F [2, 16]: 2580 (6150) L/kg | Cl1_F [2, 17]: 85.2 (20.0) L/h/kg | Cl2_F [2, 17]: 193 (24800) L/h /kg | K12 [2, 17]: 0.849 (604) 1/h | K21 [2, 17]: 0.257 (0.137) 1/h | V1_F [2, 17]: 227 (132000) L/kg | V2_F [2, 17]: 752 (966600) L/kg | Cl1_F [2, 18]: 89.1 (52.4) L/h/kg | Cl2_F [2, 18]: 122 (2520) L/h /kg | K12 [2, 18]: 0.402 (62.7) 1/h | K21 [2, 18]: 0.0972 (0.207) 1/h | V1_F [2, 18]: 304 (41100) L/kg | V2_F [2, 18]: 1260 (23900) L/kg | Cl1_F [2, 19]: 70.3 (20.8) L/h/kg | Cl2_F [2, 19]: 36.9 (1910) L/h /kg | K12 [2, 19]: 0.156 (49.5) 1/h | K21 [2, 19]: 0.0814 (0.223) 1/h | V1_F [2, 19]: 237 (62900) L/kg | V2_F [2, 19]: 454 (24400) L/kg | bioavailability ([2]; male, Harlan Sprague Dawley (Hsd:Sprague Dawley SD), 34 mg/kg): 0.88% | bioavailability ([2]; male, Harlan Sprague Dawley (Hsd:Sprague Dawley SD), 110 mg/kg): 0.84% | bioavailability ([2]; male, Harlan Sprague Dawley (Hsd:Sprague Dawley SD), 340 mg/kg): 1.07% | Tmax ([2]; male, Hsd:Sprague Dawley SD): 0.812 to 2.3 h | AUC(0-inf) [2, 20]: 399 ng·h/mL | Cmax [2, 20]: 60.7 ng/mL | Tmax [2, 20]: 0.812 h | half-life ([2]; male, Hsd:Sprague Dawley SD, 34 mg/kg, Alpha Half-life, free BPAF, male rats, 34 mg/kg gavage): 0.491 h | half-life ([2]; male, Hsd:Sprague Dawley SD, 34 mg/kg, Beta Half-life, free BPAF, male rats, 34 mg/kg gavage): 10.2 h | half-life ([2]; male, Hsd:Sprague Dawley SD, 34 mg/kg, K10 Half-Life, free BPAF, male rats, 34 mg/kg gavage): 1.85 h | AUC(0-inf) [2, 21]: 1230 ng·h/mL | Cmax [2, 21]: 142 ng/mL | Tmax [2, 21]: 1.43 h | AUC(0-inf) [2, 22]: 4830 ng·h/mL | Cmax [2, 22]: 552 ng/mL | Tmax [2, 22]: 2.2 h | oral LD50 [3]: 3400 mg/kg | half-life ([4]; both, B6C3F1/N, mouse, plasma, po, elimination half-life, free BPAF, male and female mice, 34 mg/kg gavage): ≤ 4.22 h | AUC(0-inf) [4, 23]: 495 ng·h/mL and 1.47 µM·h | Cmax [4, 23]: 105 ng/mL and 313 nM | Tmax [4, 23]: 0.342 h | half-life ([4]; female, B6C3F1/N, mouse, plasma, po, Alpha Half-life, free BPAF, female mice, 34 mg/kg gavage, mean (SE)): 0.209 h | half-life ([4]; female, B6C3F1/N, mouse, plasma, po, Beta Half-life, free BPAF, female mice, 34 mg/kg gavage, mean (SE)): 9.02 h | bioavailability ([4]; female, B6C3F1/N, mouse, plasma, po, Bioavailability, free BPAF, Female Mice, 34 mg/kg gavage): 3% | half-life ([4]; female, B6C3F1/N, mouse, plasma, po, K10 Half-Life, free BPAF, female mice, 34 mg/kg gavage, mean (SE)): 1.33 h | bioavailability ([4]; free BPAF, Female Mice, 34 mg/kg gavage): 3.13% | bioavailability ([4]; free BPAF, Male Mice, 34 mg/kg gavage): 5.64% | Dose-normalized AUC0−∞ [4, 24]: 14.6 (nmol.h/mL)/(mmol/kg) | Dose-normalized Cmax [4, 24]: 3.099 (nmol/mL)/(mmol/kg) | Cl1_F [4, 25]: 68.7 (22.5) L/h/kg | Cl2_F [4, 25]: 313 (17400) L/h /kg | K12 [4, 25]: 2.38 (899) 1/h | K21 [4, 25]: 0.487 (0.497) 1/h | V1_F [4, 25]: 131 (42200) L/kg | V2_F [4, 25]: 642 (35300) L/kg | Cl1_F [4, 26]: 80.0 (22.5) L/h/kg | Cl2_F [4, 26]: 13.2 (226) L/h /kg | K12 [4, 26]: 0.0271 (0.476) 1/h | K21 [4, 26]: 0.369 (5.1) 1/h | V1_F [4, 26]: 487 (238) L/kg | AUC(0-inf) [4, 27]: 425 ng·h/mL | Cmax [4, 27]: 64.1 ng/mL | Tmax [4, 27]: 0.455 h | half-life ([4]; male, B6C3F1/N, mouse, plasma, po, Alpha Half-life, free BPAF, male mice, 34 mg/kg gavage, mean (SE)): 1.67 h | half-life ([4]; male, B6C3F1/N, mouse, plasma, po, Beta Half-life, free BPAF, male mice, 34 mg/kg gavage, mean (SE)): 4.73 h | bioavailability ([4]; male, B6C3F1/N, mouse, plasma, po, Bioavailability, free BPAF, Male Mice, 34 mg/kg gavage): ~6% | half-life ([4]; male, B6C3F1/N, mouse, plasma, po, K10 Half-Life, free BPAF, male mice, 34 mg/kg gavage, mean (SE)): 4.22 h | Tmax (maximum plasma BPAF concentration observed at) [5]: 1 h | clearance compared with BPA ([6]; hepatocytes from humans and rodents, in vitro): cleared more slowly than BPA | clearance rank order between species ([6]; hepatocytes in vitro): rat > mouse > human | ED50 [7]: 209.1 mg/kg/day | AUC(0-inf) ([8]; female): 15800 ng·h/mL | Cmax ([8]; female): 92300 ng/mL | Vd ([8]; female): 1.36 L/kg | half-life ([8]; female, Alpha half-life, female mice): 0.106 h | half-life ([8]; female, Beta half-life, female mice): 3.03 h | half-life ([8]; female, K10 Half-Life, female mice): 0.119 h | Cl1 ([8]; female mice): 2.15 (0.426) L/h/kg | Cl2 ([8]; female mice): 0.256 (0.108) L/h /kg | K12 ([8]; female mice): 0.696 (0.190) 1/h | K21 ([8]; female mice): 0.257 (0.0225) 1/h | V1 ([8]; female mice): 0.368 (0.129) L/kg | V2 ([8]; female mice): 0.995 (0.388) L/kg | Cl1 ([8]; male mice): 4.51 (0.547) L/h/kg | Cl2 ([8]; male mice): 0.860 (0.324) L/h /kg | K12 ([8]; male mice): 0.189 (0.0802) 1/h | K21 ([8]; male mice): 0.227 (0.0304) 1/h | V1 ([8]; male mice): 4.54 (1.06) L/kg | V2 ([8]; male mice): 3.78 (1.10) L/kg | AUC(0-inf) ([8]; male): 7540 ng·h/mL | Cmax ([8]; male): 7490 ng/mL | Vd ([8]; male): 8.32 L/kg | half-life ([8]; male, Alpha half-life, male mice): 0.566 h | half-life ([8]; male, Beta half-life, male mice): 3.76 h | half-life ([8]; male, K10 Half-Life, male mice): 0.698 h
